Two molecules from ChEMBL document CHEMBL4325904 (Eur J Med Chem, 2019) can be followed below.

Active and inactive are the calls of the source. No cut-off for these calls is given here. Bounds are passed on as bounds.

For one series, the target named is Histone deacetylase 5 (Homo sapiens, UniProt Q9UQL6). The experiment in a line: Inhibition of recombinant C-terminal His-tagged human HDAC5 (656 to 1122 residues) expressed in insect cells using Boc-K(Ac)-AMC as substrate by fluorimetric assay.
The species named for series [1] is Homo sapiens. The series is described as follows: Selectivity ratio of IC50 for recombinant C-terminal His-tagged human HDAC5 (656 to 1122 residues) to IC50 for recombinant N-terminal GST-tagged human HDAC6 (1 to 1215 residues).
The species entered for series [2] is Homo sapiens. The series is described as follows: Selectivity ratio of IC50 for human HDAC9 to IC50 for recombinant N-terminal GST-tagged human HDAC6 (1 to 1215 residues).
Another series deals with Kasumi 1. The series is described as follows: Potency index, ratio of scriptaid IC50 to test compound IC50 for human Kasumi-1 cells. It counts as functional.
A short description of series [3]: Drug uptake in zebrafish embryo vasculature at 1 to 20 uM administered from 24 to 50 hrs post fertilization for 24 hrs and measured after 72 hrs by fluorescence microscopic analysis. The note with it: in vivo. It counts as ADME, Danio rerio. The gist of the method: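 Zebrafish embryos treated with 1, 10 or 20 µM from 24–50 hpf, with 0 µM controls; trunk and tail imaged at 72 hpf by fluorescence microscopy (λex 480 nm, λem 517 nm).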

The next series deals with A549. The series is described as follows: Induction of morphological changes in human A549 cells assessed as increase in protrusions of the membrane at 10 uM after 20 mins by naphthalimide/Lysotracker Deep Red dye-based inverted light fluorescence confocal microscopic analysis. It is filed as functional, cell-based. The essentials:
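A549 cells exposed to compound at 10 µM for 20 minutes, then imaged by confocal microscopy (λex 405 nm, λem 460–560 nm); membrane protrusions (blebbing) recorded.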

Sequence of Histone deacetylase 5 (Q9UQL6 whole entry, the tested form may be a part): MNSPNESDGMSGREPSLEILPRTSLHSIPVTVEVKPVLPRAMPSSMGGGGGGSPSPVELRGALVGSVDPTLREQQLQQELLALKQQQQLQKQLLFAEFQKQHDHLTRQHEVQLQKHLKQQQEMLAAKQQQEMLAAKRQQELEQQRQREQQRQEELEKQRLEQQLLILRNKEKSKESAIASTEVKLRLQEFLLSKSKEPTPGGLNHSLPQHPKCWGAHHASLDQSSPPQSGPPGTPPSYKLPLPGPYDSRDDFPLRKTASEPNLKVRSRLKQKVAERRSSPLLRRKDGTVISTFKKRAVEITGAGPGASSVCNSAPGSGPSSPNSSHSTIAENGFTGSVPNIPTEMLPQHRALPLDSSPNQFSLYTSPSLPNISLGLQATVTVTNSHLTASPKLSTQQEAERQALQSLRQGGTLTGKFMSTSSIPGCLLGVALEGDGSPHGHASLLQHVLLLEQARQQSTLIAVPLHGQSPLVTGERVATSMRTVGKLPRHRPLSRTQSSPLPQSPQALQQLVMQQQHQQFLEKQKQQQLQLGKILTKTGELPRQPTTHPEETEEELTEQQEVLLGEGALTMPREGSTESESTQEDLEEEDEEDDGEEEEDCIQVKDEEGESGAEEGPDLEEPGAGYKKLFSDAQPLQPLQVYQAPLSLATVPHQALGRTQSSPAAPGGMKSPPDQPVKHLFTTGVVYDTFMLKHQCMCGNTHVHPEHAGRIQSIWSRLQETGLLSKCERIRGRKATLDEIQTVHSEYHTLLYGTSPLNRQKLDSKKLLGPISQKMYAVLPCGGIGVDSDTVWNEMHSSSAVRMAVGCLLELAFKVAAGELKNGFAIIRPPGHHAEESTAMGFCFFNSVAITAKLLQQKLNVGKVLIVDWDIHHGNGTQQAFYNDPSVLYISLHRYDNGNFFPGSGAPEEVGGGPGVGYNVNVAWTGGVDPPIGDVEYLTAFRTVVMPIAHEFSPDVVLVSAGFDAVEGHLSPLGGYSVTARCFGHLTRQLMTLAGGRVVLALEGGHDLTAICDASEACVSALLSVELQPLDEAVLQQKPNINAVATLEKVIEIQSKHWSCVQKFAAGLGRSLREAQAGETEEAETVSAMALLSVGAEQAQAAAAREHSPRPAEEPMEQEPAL

Take `CCCNc1ccc2c3c(cccc13)C(=O)N(CCCCCC(=O)NO)C2=O`: on Histone deacetylase 5, the IC50 worked out at 5.3 µM. In addition, the Ratio IC50 in the series filed under Homo sapiens [1] is 1100; in the series listed under Homo sapiens [2] it was above 2000; with Kasumi 1, 5. For the same molecule, the Drug uptake result in series [3] is “Active”.

Consider `O=C(CCCCCN1C(=O)c2cccc3c(NCc4ccccc4)ccc(c23)C1=O)NO`, for which the IC50 on Histone deacetylase 5 stood at 3.4 µM. The Ratio IC50 in the series listed under Homo sapiens [1] was 970; in the series filed under Homo sapiens [2], above 2000. The outcome in the series with A549 was Active. Further, in series [3], the Drug uptake entry is listed as “Active”.
